Test results from PubChem BioAssay AID504383 (The Scripps Research Institute Molecular Screening Center, 2011).
Screen size: about 2,500 compounds; about 1,200 (48%) were called active. So high a share suggests a set chosen from earlier hits. The list shows a part of the results. A number with no mark means an inactive call.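 Rule for the calls: active = mean activation above the low control average plus 3 SD, as set in the primary screen (cut at about 12% in these data); inactive = the rest.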

target: Troponin I, cardiac muscle (Homo sapiens) + Troponin T, cardiac muscle (Homo sapiens) + Troponin C, slow skeletal and cardiac muscles (Homo sapiens) (UniProt P19429+P45379+P63316); test: cardiac RTF calcium sensitivity activators, confirmation, biochemical, IANBD-TnC fluorescence, triplicate (AID 504383); details: IANBD-labeled cardiac RTF, Ca2+ sensitivity fluorescence; at 7.2 µM; active compounds read high; scaled from EC20 to saturating calcium; tested at EC20 calcium, 0.472 mM;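 note: 0% = DMSO at 0.472 mM calcium and 100% = DMSO at 2.9 mM calcium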
Outline: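 material = labelled regulated thin filaments | probe or stimulus = Ca2+ 0.472 mM, EC20 level | dosing = single nominal compound dose of 7.2 µM | schedule = 15 min at 25 °C | signal = fluorescence intensity of labelled filaments | evaluation = fluorescence gain scaled between EC20 and EC100 calcium controls | benchmarks = low control EC20 calcium, high control EC100 calcium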

Compound | activation
O=C(Nc1cccc2c1N(C(=O)c1ccco1)CCC2)c1ccco1 | 25.9% (active)
Cc1cc(C(=O)NNC(=S)NCc2ccccc2)cs1 | 7.2%
Cc1sc(NC(=O)CSc2nnc(C(C)C)n2C)c(C#N)c1C | 80.6% (active)
CC(C)n1cc(/C=C/c2cc[n+](C)cc2)c2ccccc21 | 31.7% (active)
O=C(CNCc1cccs1)Nc1ccc(S(=O)(=O)N2CCCCC2)cc1 | 66.4% (active)
C[C@H](CO)N1C[C@H](C)[C@@H](CN(C)S(=O)(=O)c2cccs2)Oc2c(NC(=O)Nc3ccc4c(c3)OCO4)cccc2C1=O | 9.29%
C[n+]1ccc(/C=C/c2c[nH]c3ccccc23)cc1 | 45.7% (active)
CN(C)C(=O)CN1C(=O)C2CCCCN2C(=O)c2ccccc21 (stereo unspecified) | 9.05%
CCCCN1C(=O)/C(=C/C=C2/CC(C)(C)CN2C)SC1=S | 2.58%
O=C1CCC(=O)N(O)CCCCCNC(=O)CCC(=O)N(O)CCCCNC(=O)CCC(=O)N(O)CCCCCN1 | 1.89%
Cn1c(=O)c(NCCO)c2c3c(cccc31)C(=O)c1ccccc1-2 | 4.78%
COc1c(Cl)ccc(Cl)c1C(=O)NCc1ccco1 | 8.15%
Cc1cccc(NC(=O)CSc2nnc(CSc3nc(C)cc(C)n3)n2Cc2ccco2)c1 | 8.24%
CCCCCCCC(=O)Nc1ccc(S(=O)(=O)Nc2nccs2)cc1 | 39.1% (active)
CC(=O)Nc1ccccc1 | 6.06%
CCCCCCNC(=O)C(C#N)c1nc2ccccc2nc1N1CCCC1 (stereo unspecified) | 5.18%
NC(=O)NC(=O)COC(=O)c1cccc(NS(=O)(=O)/C=C/c2ccccc2)c1 | 38.6% (active)
CC1CCN(c2ccc3c(c2)S(=O)(=O)c2cccc(C(=O)NCc4cccc(F)c4)c2C3=O)CC1 | 8.22%
NC(=S)Nc1c(Cl)cccc1Cl | 1.18%
O=C(N/N=C/c1sc2ccccc2c1O)c1ccccc1 | 66.7% (active)
COCCn1c(=O)c2ccccc2c2ccccc2c1=O | 89% (active)

Compound | activation
COc1cccc(C(=O)Nc2cc(C(=O)NCc3ccc(C)cc3)ccc2N2CCC3(CC2)CC(c2cccc(Br)c2)=NO3)c1 | 5.62%
CCC(CC)c1nc(C#N)c(NC(C)c2ccccc2)o1 (stereo unspecified) | 3.34%
O=c1oc2c(O)cccc2cc1-c1nc2ccccc2[nH]1 | 8.93%
NC(=O)c1ccccc1N/C=C/C(=O)c1ccc(Cl)cc1Cl | 19% (active)
Cc1ccsc1/C=C/C1=Cc2c(sc(NC(=O)CSc3n[nH]c(N)n3)c2C#N)C(C)(C)C1 | 6.84%
CC1(C)C([N+](=O)[O-])C(c2ccc(F)cc2)NC(c2ccc(F)cc2)C1[N+](=O)[O-] (stereo unspecified) | 1.97%
O=C(O)c1ccc2c(c1)S(=O)(=O)c1ccccc1C2=O | 6.82%
CCOc1cccc(NC(=O)/C(C#N)=C\c2cn(CC(=O)O)c3ccccc23)c1 | 7.03%
CN1CC=C2C(C#N)=C(N)C(C#N)(C#N)C(Cc3ccccc3)C2C1 (stereo unspecified) | 12.3% (active)
Cc1ccc(/C=C2/NC(=O)N(Cc3ccccc3)C2=O)s1 | 2.28%
CC(C)CC[n+]1ccccc1/C=C/c1ccc(N(C)C)cc1 | 7%
CCN1/C(=C/C=C/c2oc3ccc(-c4ccccc4)cc3[n+]2CC)Oc2ccc(-c3ccccc3)cc21 | 6.07%
COc1ccc(-n2c(O)c(/C=N/NS(=O)(=O)c3ccc(C)c([N+](=O)[O-])c3)c3ccccc3c2=O)cc1OC | 3.31%
Cc1cc(C)n(-c2ccc(C(=O)O)cc2)n1 | 16.2% (active)
O=c1[nH]c(-[n+]2ccccc2)c(/C=N/NC([S-])=Nc2ccccc2)s1 | 8.23%
COc1ccc2nc(C)c3cc(C)oc3c2c1 | 71.2% (active)
Cc1nc2oc(C(=O)c3ccccc3)c(N)c2c2c1COC(C)(C)C2 | 744% (active)
CCN(CC)c1ccc2cc(C(=O)NCc3ccc(F)cc3)c(=N)oc2c1 | 54.1% (active)
CC(C)n1cnc2c(NCc3ccccc3)cc(N[C@H](C)CO)cc21 | -7.72%
COc1cc(/C=C(\C#N)C(=O)c2c[nH]c3ccccc23)cc(OC)c1O | 5.75%
Cc1cc(NC(=O)/C(C#N)=C/c2ccc(-c3ccc(SC(F)F)cc3)o2)n(-c2ccccc2)n1 | 659% (active)

Compound | activation
C[C@@H]1CC=C[C@H]2[C@H]1C(=O)N(Cc1ccccc1)[C@H]2c1ccc(-c2cc3ccccc3s2)cc1F | 3.06%
CCOC(=O)/C(=C\C=C1/Sc2ccccc2N1CC)C(C)=O | 20% (active)
N#C/C(=C\c1ccc(-c2ccccc2C(=O)O)o1)c1nc2ccccc2[nH]1 | 14.2% (active)
Cc1ncn(C23CC4CC(CC(C4)C2)C3)n1 | 4.82%
Fc1ccc(CNC(=S)NCc2ccc(F)cc2)cc1 | 54.8% (active)
Fc1ccc(C2=CC(c3ccc(Br)o3)n3ncnc3N2)cc1 (stereo unspecified) | 5.63%
CCOc1ccc2noc3c2c1C(=O)c1ccccc1-3 | 3.61%
O=C(CN1C(=O)c2ccccc2C1=O)N1CCN=C1c1ccccc1 | 70.2% (active)
O=C(C1CCN(Cc2ccc(OCc3ccccc3)cc2)CC1)N1CCCC1 | -1.48%
CN(C)C=Nc1c(Br)cc(Br)c2nonc12 | 31.3% (active)
COc1cc(N2CCCC2)c(OC)cc1/C=C(/C#N)c1cccc(Br)c1 | 8.22%
N#C/C(=C\c1ccc(-c2ccc(F)cc2)o1)C(=O)Nc1nc(-c2cccs2)cs1 | 81.8% (active)
CC(C(=O)c1ccc(Br)cc1)[n+]1cccc2ccccc21 (stereo unspecified) | 64.2% (active)
CCOC(=O)C(C#N)C(c1cccnc1)c1c(C)[nH][nH]c1=O (stereo unspecified) | 5.64%
Nc1cccc(N2C(=O)c3cccc4c(N)ccc(c34)C2=O)c1 | 8.12%
O=S(=O)(Nc1nc2ccccc2nc1N1CCN(c2ccccn2)CC1)c1ccc(Cl)cc1 | 0.27%
CCN1C(=S)N[C@@H](CCc2ccccc2)[C@H](C(=O)OC)[C@H]1C | 57.4% (active)
Cc1cccn2c(=O)c3cc(C#N)c(=NC(=O)c4cccs4)n(CCCOC(C)C)c3nc12 | 4.3%
C=CCNc1nnc(SCC(=O)N2CCC(C(N)=O)CC2)s1 | 15.8% (active)
